In ChEMBL document CHEMBL1123152, “Synthesis, structure, and antitumor and antiviral activities of a series of 5-halouridine cyclic 3',5'-monophosphates” (1986):
Values after ≈ are worked out from the molar mass of the structure shown.

Experiments:
Format in all cases: functional
L1210 [1] = assay: Cytostatic activity against proliferation of L1210/0 cells (murine leukemia L1210 cells); conditions: Mus musculus, read-out: ID50 (the source's name)
Outline: (§1)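 Tumor cell proliferation assay. L1210/0 is the parental murine leukemia line and Raji/0 the parental human lymphoblast line, with a deoxythymidine kinase deficient Raji subline. Value is the ID50, the dose that inhibits cell proliferation by 50%.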

L1210 [2] = assay: Cytostatic activity against proliferation of L1210/BdU cells (deoxythymidine kinase deficient L1210 cells); conditions: Mus musculus, read-out: ID50 (the source's name)
Outline: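 Murine L1210 subline deficient in deoxythymidine kinase (L1210/BdU), selected for growth in 260 μg/mL 5-bromo-dU. Proliferation assay; value is the ID50, the dose that inhibits tumor cell proliferation by 50%.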

Raji [3] = assay: Cytostatic activity against proliferation of Raji/0 cells (human lymphoblast Raji cells); conditions: read-out: ID50 (the source's name); outline: as §1
Raji [4] = assay: Cytostatic activity against proliferation of Raji/TK cells (deoxythymidine kinase deficient Raji cells); conditions: Homo sapiens, read-out: ID50 (the source's name); outline: as §1
Human alphaherpesvirus 2 [5] = assay: Antiviral activity against Herpes Simplex Virus-2(196)
Outline: (§2)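 Primary rabbit kidney cell cultures infected with virus. Value is the minimum concentration that reduces virus-induced cytopathogenicity by 50%. Cytotoxicity was scored as a microscopically detectable alteration of normal cell morphology.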

Human alphaherpesvirus 2 [6] = assay: Antiviral activity against Herpes Simplex Virus-2(G); outline: as §2
Human alphaherpesvirus 2 [7] = assay: Antiviral activity against Herpes Simplex Virus-2(Lyons); outline: as §2
Human alphaherpesvirus 1 [8] = assay: Antiviral activity against Herpes Simplex Virus-1 (KOS); outline: as §2
Human alphaherpesvirus 1 [9] = assay: Antiviral activity against Herpes Simplex Virus-1 (McIntyre); outline: as §2
[10] = tested on: Vesicular stomatitis virus; assay: Antiviral activity against vesicular stomatitis virus; outline: as §2
Vaccinia virus = assay: Antiviral activity against vaccinia virus; conditions: Orthopoxvirus vaccinia; outline: as §2
Human alphaherpesvirus 1 [11] = assay: Antiviral activity against Herpes Simplex Virus-1 (F); outline: as §2

In the case of `O=c1[nH]cc(I)c(=O)[nH]1`, the IC50 (L1210 [1]) is reported as > 1000 µg/mL, the IC50 (L1210 [2]) is reported as > 1000 µg/mL and the IC50 (Raji [3]) is reported as > 1000 µg/mL. It also gave an IC50 (Raji [4]) of 612 µg/mL (≈ 2570 µM).
For `O=c1[nH]c(=O)n([C@@H]2O[C@H](COP(=O)(O)O)[C@@H](O)[C@H]2O)cc1I`, the IC50 (L1210 [1]) was 703 µg/mL (≈ 1560 µM), the IC50 (L1210 [2]) was > 1000 µg/mL and the IC50 (Raji [3]) was > 1000 µg/mL. For the same compound, the IC50 (Raji [4]) was > 1000 µg/mL.
In the case of `Oc1ncc(Cl)c(O)n1`, the IC50 (L1210 [1]) is reported as 455 µg/mL (≈ 3110 µM), the IC50 (L1210 [2]) is reported as 660 µg/mL (≈ 4500 µM) and the IC50 (Raji [3]) is reported as > 1000 µg/mL. For the same compound, the IC50 (Raji [4]) was > 1000 µg/mL.
Compound `O=c1[nH]c(=O)n([C@@H]2O[C@H](COP(=O)(O)O)[C@@H](O)[C@H]2O)cc1Br` has an IC50 (L1210 [1]) of 385 µg/mL (≈ 955 µM), an IC50 (L1210 [2]) of 376 µg/mL (≈ 933 µM) and an IC50 (Raji [3]) of 48 µg/mL (≈ 119 µM). For the same compound, the IC50 (Raji [4]) was > 1000 µg/mL.
Work on `O=c1[nH]c(=O)n([C@@H]2O[C@H](CO)[C@@H](O)[C@@H]2O)cc1Br` yielded an IC50 (L1210 [1]) of 210 µg/mL (≈ 650 µM), an IC50 (L1210 [2]) of 335 µg/mL (≈ 1040 µM) and an IC50 (Raji [3]) of 32 µg/mL (≈ 99 µM). It also gave an IC50 (Raji [4]) of 950 µg/mL (≈ 2940 µM).
In the case of `O=c1[nH]c(=O)n([C@@H]2O[C@@H]3COP(=O)(O)O[C@H]3[C@H]2O)cc1I`, the IC50 (L1210 [1]) is reported as 315 µg/mL (≈ 729 µM), the IC50 (L1210 [2]) is reported as 344 µg/mL (≈ 796 µM) and the IC50 (Raji [3]) is reported as 359 µg/mL (≈ 831 µM). The IC50 (Raji [4]) was 722 µg/mL (≈ 1670 µM).
With `O=c1[nH]c(=O)n([C@@H]2O[C@@H]3COP(=O)(O)O[C@H]3[C@H]2O)cc1Cl` the MIC (Human alphaherpesvirus 2 [5]) was > 400 µg/mL, the MIC (Human alphaherpesvirus 2 [6]) was > 400 µg/mL and the MIC (Human alphaherpesvirus 2 [7]) was > 400 µg/mL. For the same compound, the MIC (Human alphaherpesvirus 1 [8]) was > 400 µg/mL, the MIC (Human alphaherpesvirus 1 [9]) was > 400 µg/mL and the IC50 (L1210 [1]) was > 1000 µg/mL. For the same compound, the IC50 (L1210 [2]) was > 1000 µg/mL, the IC50 (Raji [3]) was 278 µg/mL (≈ 816 µM) and the IC50 (Raji [4]) was 369 µg/mL (≈ 1080 µM). The MIC [10] was > 400 µg/mL, the MIC (Vaccinia virus) was > 400 µg/mL and the MIC (Human alphaherpesvirus 1 [11]) was > 400 µg/mL.
For `O=c1[nH]c(=O)n([C@@H]2O[C@@H]3COP(=O)(O)O[C@H]3[C@H]2O)cc1Br`, the MIC (Human alphaherpesvirus 2 [5]) was > 200 µg/mL, the MIC (Human alphaherpesvirus 2 [6]) was > 200 µg/mL and the MIC (Human alphaherpesvirus 2 [7]) was 150 µg/mL (≈ 390 µM). The MIC (Human alphaherpesvirus 1 [8]) was > 200 µg/mL, the MIC (Human alphaherpesvirus 1 [9]) was 200 µg/mL (≈ 519 µM) and the IC50 (L1210 [1]) was 315 µg/mL (≈ 818 µM). For the same compound, the IC50 (L1210 [2]) was 294 µg/mL (≈ 764 µM), the IC50 (Raji [3]) was 210 µg/mL (≈ 545 µM) and the IC50 (Raji [4]) was 241 µg/mL (≈ 626 µM). For the same compound, the MIC [10] was > 200 µg/mL, the MIC (Vaccinia virus) was > 200 µg/mL and the MIC (Human alphaherpesvirus 1 [11]) was > 200 µg/mL.
For `O=c1[nH]c(=O)n([C@@H]2O[C@@H]3COP(=O)(O)O[C@H]3[C@H]2O)cc1F`, the MIC (Human alphaherpesvirus 2 [5]) was > 100 µg/mL, the MIC (Human alphaherpesvirus 2 [6]) was > 100 µg/mL and the MIC (Human alphaherpesvirus 2 [7]) was > 100 µg/mL. For the same compound, the MIC (Human alphaherpesvirus 1 [8]) was > 100 µg/mL, the MIC (Human alphaherpesvirus 1 [9]) was > 100 µg/mL and the IC50 (L1210 [1]) was 0.34 µg/mL (≈ 1.05 µM). For the same compound, the IC50 (L1210 [2]) was 0.332 µg/mL (≈ 1.02 µM), the IC50 (Raji [3]) was 0.416 µg/mL (≈ 1.28 µM) and the IC50 (Raji [4]) was 1.64 µg/mL (≈ 5.06 µM). For the same compound, the MIC [10] was 150 µg/mL (≈ 463 µM), the MIC (Vaccinia virus) was 20 µg/mL (≈ 61.7 µM) and the MIC (Human alphaherpesvirus 1 [11]) was > 100 µg/mL.
`O=c1[nH]c(=O)n(C2O[C@H](COP(=O)(O)O)[C@@H](O)[C@@H]2O)cc1F` (stereo partly drawn) gave an IC50 (L1210 [1]) of 0.024 µg/mL (≈ 0.0701 µM), an IC50 (L1210 [2]) of 0.03 µg/mL (≈ 0.0877 µM) and an IC50 (Raji [3]) of 0.029 µg/mL (≈ 0.0848 µM). For the same compound, the IC50 (Raji [4]) was 0.141 µg/mL (≈ 0.412 µM).
For `O=c1[nH]c(=O)n(C2O[C@H](CO)[C@@H](O)[C@@H]2O)cc1I` (stereo partly drawn), the IC50 (L1210 [1]) was > 1000 µg/mL, the IC50 (L1210 [2]) was > 1000 µg/mL and the IC50 (Raji [3]) was 639 µg/mL (≈ 1730 µM). It also gave an IC50 (Raji [4]) of 738 µg/mL (≈ 1990 µM).
For `O=c1[nH]cc(Br)c(=O)[nH]1` [5-BROMOURACIL], the IC50 (L1210 [1]) was > 1000 µg/mL, the IC50 (L1210 [2]) was > 1000 µg/mL and the IC50 (Raji [3]) was > 1000 µg/mL. For the same compound, the IC50 (Raji [4]) was > 1000 µg/mL.
With `O=c1[nH]c(=O)n([C@@H]2O[C@H](CO)[C@@H](O)[C@H]2O)cc1F` [5-FLUOROURIDINE] the IC50 (L1210 [1]) was 0.013 µg/mL (≈ 0.0496 µM), the IC50 (L1210 [2]) was 0.019 µg/mL (≈ 0.0725 µM) and the IC50 (Raji [3]) was 0.023 µg/mL (≈ 0.0877 µM). For the same compound, the IC50 (Raji [4]) was 0.085 µg/mL (≈ 0.324 µM).
With `O=c1[nH]c(=O)n([C@H]2C[C@H](O)[C@@H](CO)O2)cc1/C=C/Br` [BRIVUDINE] the MIC (Human alphaherpesvirus 2 [5]) was 100 µg/mL (≈ 300 µM), the MIC (Human alphaherpesvirus 2 [6]) was 1 µg/mL (≈ 3 µM) and the MIC (Human alphaherpesvirus 2 [7]) was 1 µg/mL (≈ 3 µM). For the same compound, the MIC (Human alphaherpesvirus 1 [8]) was 0.02 µg/mL (≈ 0.06 µM), the MIC (Human alphaherpesvirus 1 [9]) was 0.02 µg/mL (≈ 0.06 µM) and the MIC [10] was > 400 µg/mL. For the same compound, the MIC (Vaccinia virus) was 2 µg/mL (≈ 6 µM) and the MIC (Human alphaherpesvirus 1 [11]) was 0.02 µg/mL (≈ 0.06 µM).
Work on `O=c1[nH]cc(F)c(=O)[nH]1` [FLUOROURACIL] yielded an IC50 (L1210 [1]) of 0.208 µg/mL (≈ 1.6 µM), an IC50 (L1210 [2]) of 0.286 µg/mL (≈ 2.2 µM) and an IC50 (Raji [3]) of 1.35 µg/mL (≈ 10.4 µM). For the same compound, the IC50 (Raji [4]) was 3.37 µg/mL (≈ 25.9 µM).
